Results: ChEMBL document CHEMBL1146462, “New communesin derivatives from the fungus Penicillium sp. derived from the Mediterranean sponge Axinella verrucosa” (J Nat Prod, 2004)
In brackets after ≈: the same amount, converted by molar mass. Activity calls are given as the source filed them. The rule behind the calls is not given here.

Assays:
L-428 = experiment: Antiproliferative activity against human L428 cells after 48 hrs by MTT assay; format: functional
In short: (§1)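 Human leukemia cell lines were tested for antiproliferative activity by MTT assay and by radioactive thymidine incorporation. Results are given as ED₅₀ in μg/mL.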

[1] = Antiproliferative activity against human NAMALWA cells after 48 hrs by MTT assay; format: functional; settings: NAMALVA, read-out: ED50 (the source's name); in short: as §1
THP-1 = experiment: Antiproliferative activity against human THP1 cells after 48 hrs by MTT assay; format: functional; settings: THP-1, 48 h, read-out: ED50 (the source's name); in short: as §1
[2] = Toxicity in Artemia salina; format: organism-based; settings: in vivo
U-937 = experiment: Antiproliferative activity against human U937 cells after 48 hrs by MTT assay; format: functional; settings: U-937, 48 h, read-out: ED50 (the source's name); in short: as §1
[3] = Antiproliferative activity against human SUP-B15 cells after 48 hrs by MTT assay; format: functional; settings: SUP-B15, 48 h, read-out: ED50 (the source's name); in short: as §1
MOLT-3 = experiment: Antiproliferative activity against human MOLT3 cells after 48 hrs by MTT assay; format: functional; settings: MOLT-3, 48 h, read-out: ED50 (the source's name); in short: as §1

Row | Compound | EC50 (L-428; L-428, 48 h, read-out: ED50 (the source's name)) | EC50 [1] | EC50 (THP-1) | LC50 [2] | EC50 (U-937) | EC50 [3] | EC50 (MOLT-3) | Activity (L-428)
1 | C/C=C/C=C/C(=O)N1CC[C@@]23c4ccccc4N[C@@H]4N(C)c5cccc6c5[C@@]42CCN([C@@H]13)[C@@H]6[C@H]1OC1(C)C [COMMUNESIN B] | > 20 µg/mL | 9.9 µg/mL (≈ 19.5 µM) | 11.4 µg/mL (≈ 22.4 µM) | 0.3 µg/mL (≈ 0.59 µM) | 10.4 µg/mL (≈ 20.4 µM) | 7.2 µg/mL (≈ 14.2 µM) | 8.1 µg/mL (≈ 15.9 µM) | –
2 | C/C=C/C=C/C(=O)N1CC[C@@]23c4ccccc4N[C@@H]4Nc5cccc6c5[C@@]42CCN([C@@H]13)[C@@H]6[C@H]1OC1(C)C [COMMUNESIN C] | – | 8.2 µg/mL (≈ 16.6 µM) | 13.1 µg/mL (≈ 26.5 µM) | 1.96 µg/mL (≈ 3.96 µM) | 11.3 µg/mL (≈ 22.8 µM) | 10.8 µg/mL (≈ 21.8 µM) | 8.6 µg/mL (≈ 17.4 µM) | inactive
3 | C/C=C/C=C/C(=O)N1CC[C@@]23c4ccccc4N[C@@H]4N(C=O)c5cccc6c5[C@@]42CCN([C@@H]13)[C@@H]6[C@H]1OC1(C)C [COMMUNESIN D] | – | 14.6 µg/mL (≈ 27.9 µM) | 16.2 µg/mL (≈ 31 µM) | 0.57 µg/mL (≈ 1.09 µM) | 13.1 µg/mL (≈ 25.1 µM) | 9 µg/mL (≈ 17.2 µM) | 9.9 µg/mL (≈ 18.9 µM) | inactive
